# m5-HT2A agonist: mouse Htr2a agonists via beta-arrestin recruitment, primary screen, cell-based, luminescence. CHO-K1 mHTR2A beta-arrestin complementation; percent of 30 µM serotonin response. activation, % at 7.6 µM. 0.66% of 360,000 active. 5-hydroxytryptamine receptor 2A (Mus musculus), P35363;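 active means activation above a run cutoff, the mean activation of all tested compounds plus 3 SD, cut at about 14% in these data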;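 further: 0% = plate median of compound wells and 100% = 30 µM serotonin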
# Target sequence (P35363 whole entry, looked up): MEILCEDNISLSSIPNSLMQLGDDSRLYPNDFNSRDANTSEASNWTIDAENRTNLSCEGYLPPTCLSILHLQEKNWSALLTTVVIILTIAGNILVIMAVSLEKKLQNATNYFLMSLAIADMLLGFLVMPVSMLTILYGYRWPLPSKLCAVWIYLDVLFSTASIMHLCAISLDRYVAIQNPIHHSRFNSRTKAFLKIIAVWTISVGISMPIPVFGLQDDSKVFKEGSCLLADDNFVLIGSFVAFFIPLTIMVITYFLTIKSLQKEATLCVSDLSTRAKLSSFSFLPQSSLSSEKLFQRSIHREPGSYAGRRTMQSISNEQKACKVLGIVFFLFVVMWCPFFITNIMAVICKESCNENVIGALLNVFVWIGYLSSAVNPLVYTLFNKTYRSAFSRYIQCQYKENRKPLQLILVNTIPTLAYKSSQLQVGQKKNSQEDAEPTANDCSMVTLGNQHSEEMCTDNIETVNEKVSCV
# AHR act: AHR activators, primary screen, cell-based, luminescence, luciferase reporter, human. Aryl hydrocarbon receptor (Homo sapiens), P35869. AHR-responsive luciferase reporter cells. activation, % at 5 µM. 2.5% of 320,000 active; in the data active means activation above about 47%;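 further: 0% = vehicle wells and 100% = reference agonist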
# TbMetRS inhib: T. brucei MetRS inhibitors, primary screen, biochemical, luminescence; methionyl-tRNA synthetase (Trypanosoma brucei brucei); purified T. brucei MetRS, ATP depletion, Kinase-Glo luminescence; inhibition, % at 11.9 µM; 0.4% of 360,000 active; AID 624268, 2012;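 active means inhibition above a per-plate cutoff of the control wells' mean inhibition plus 3 SD, cut at about 5.5% in these data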;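 further: 0% = DMSO wells median and 100% = median of wells with control inhibitor compound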
#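 Assay system: T. brucei methionyl-tRNA synthetase, purified | Medium: HEPES buffer with MgCl2, KCl, DTT, spermine, BSA, pyrophosphatase | Compound: 11.9 µM single point | Incubation: 15 min enzyme-compound preincubation, 2 h reaction, 10 min detection, 25 °C | Measured by: Kinase-Glo luciferase luminescence reporting remaining unconsumed ATP | Measure: % inhibition normalized to control-well medians | Replication: Singlicate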
# MsrA inh: bovine MsrA enzyme inhibitors, primary screen, biochemical, absorbance, HTS; 0.75% of 360,000 active; inhibition, % at 15.5 µM; purified bovine MsrA, absorbance read-out; Methionine sulfoxide reductase A (Bos taurus); in the data active means inhibition above about 4.5%;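 further: 0% = vehicle wells with enzyme and 100% = reference inhibitor wells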
# AI-2 QS modul: Vibrio harveyi AI-2 quorum sensing modulators, primary screen, JMH597 strain, luminescence/OD600 ratio; AID 2094, 2009; activity change, % at 7.5 µM; Vibrio harveyi JMH597 AI-2 luminescence/OD600 ratio, 9 h; stronger effect = lower value; strain lacks LuxN and CqsS sensors; 0 = neutral-control median; 0.4% of 300,000 active; in the data active means activity change below about -75%, passing the limit was not always enough; inconclusive means no clear call, values can overlap the other calls;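 further: luminescence divided by OD600 gain over 9 h not by final OD600 alone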
# MsrA act: bovine MsrA enzyme activators, primary screen, biochemical, absorbance, HTS; purified bovine MsrA, absorbance read-out; activation, % at 10.6 µM; 0.3% of 360,000 active; AID 602163, 2012; in the data active means activation above about 7.5%;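 further: 0% = vehicle and 100% = reference activator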
# Tb MetRS conf: T. brucei MetRS inhibitors, confirmation, biochemical, luminescence | shares compounds with TbMetRS inhib | T. brucei MetRS enzyme, luminescence (ATP depletion) | inhibition, % at 11.9 µM | 93% of 1,400 active | AID 624412, 2012; in the data active means inhibition above about 7%
# Jurkat tox: Jurkat T cell cytotoxicity, cytotoxicity control for T. brucei MetRS inhibitor project, luminescence, high throughput | shares compounds with TbMetRS inhib | inhibition, % at 8.3 µM | Jurkat cells viability, ATP luminescence | 12% of 1,400 active; in the data active means inhibition above about 15%;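 further: 0% = vehicle and 100% = reference inhibitor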
# Tb MetRS inh FP: T. brucei MetRS inhibitors, orthogonal assay for T. brucei MetRS inhibitor project, biochemical, fluorescence polarization; shares compounds with TbMetRS inhib; purified T. brucei MetRS; inhibition, % at 11.9 µM; 44% of 1,400 active; AID 651607, 2012; in the data active means inhibition above about 17%;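 further: 0% = vehicle wells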
# * marks the source's active call; other numbers are inactive results; ? = inconclusive; nt = no result given. Hits are enriched below; roughly 4.4% of the tested compounds scored in any of these assays.
SMILES,m5-HT2A agonist,AHR act,TbMetRS inhib,MsrA inh,AI-2 QS modul,MsrA act,Tb MetRS conf,Jurkat tox,Tb MetRS inh FP
COc1ccc2nc(N)sc2c1,-0.1,19.9,1.6,0.1,12.6,-0.3,nt,nt,nt
O=C(O)CN1C(=O)/C(=C\c2ccc(OC(=O)c3ccco3)cc2)SC1=S,3.3,1.0,8.8*,1.5,7.6,-3.5,26.9*,-4.7,15.3
O=C(Cc1cccc(Cl)c1)Nc1ccc(Br)cc1,-6.5,26.6,39.7*,-1.5,7.5,-2.8,60.7*,-0.6,38.8*
CN(C)CCCNC(=S)Nc1ccc(-c2ccccc2)cc1,-3.6,-0.2,-0.4,0.3,15.4,-1.7,nt,nt,nt
Cc1ccc(C)c(OCCC(=O)Nc2cccc(S(=O)(=O)NC3=NCCCCC3)c2)c1,1.1,-0.7,7.0*,-1.0,nt,-7.6,22.3*,5.6,18.5*
COc1cc(C2C(C#N)=C(N)Oc3cc(O)ccc32)cc(OC)c1OC (centres undefined),6.9,1.2,-0.1,0.7,26.8,-3.4,nt,nt,nt
O=C1[C@@H]2Cc3c([nH]c4ccccc34)C(c3cccc([N+](=O)[O-])c3)N2C(=O)CN1C1CCN(Cc2ccccc2)CC1 (some centres undefined),7.3,18.3,91.3*,0.5,41.5,-2.0,94.2*,0.4,74.3*
O=C(Nc1ccn(CCCNC2CCN(Cc3ccccc3)CC2)c(=O)n1)OCc1ccccc1,2.0,nt,-1.3,0.7,nt,-4.3,nt,nt,nt
CSc1ncc(C(=O)Nc2ccc(C(C)=O)cc2)c(C)n1,4.5,nt,-0.9,0.2,18.6,-0.2,nt,nt,nt
Cc1nnsc1SCCNC(=O)Nc1ccc(Cl)cc1,-2.9,10.4,6.5*,0.9,10.3,-3.3,11.8*,11.4,14.6
O=C(Nc1ccc(Cl)cc1)Nc1ccccc1C(=O)NCc1ccco1,-6.6,-0.9,13.8*,-0.2,-5.1,-3.2,19.7*,2.4,14.3
CN(C)S(=O)(=O)c1cccc(NC(=O)CSc2nc3ccccc3[nH]2)c1,2.9,0.3,6.2*,1.1,8.4,-4.8,11.6*,12.4,5.4
Cc1ccc(S(=O)(=O)NC(CC(=O)n2nc(C)cc2C)c2ccccc2)cc1 (centres undefined),1.2,3.8,-0.5,-0.4,17.8,-5.4,nt,nt,nt
CCOC(=O)C1(C(C)(C)CC)CC(CSc2nc3ccccc3[nH]2)OC1=O (centres undefined),-5.4,19.6,5.7*,-0.4,49.8,1.5,15.5*,7.5,8.0
COc1cc(C2C(C#N)=C(N)Oc3cc(O)ccc32)cc2c1OCO2 (centres undefined),0.5,3.8,14.5*,1.5,4.4,-8.4,2.5,36.1*,4.3
C[C@H](O)[C@@H]1CN2CCc3c([nH]c4c(-c5ccccc5)cccc34)[C@@H]2C[C@@H]1N(C)C(=O)Nc1ccccc1,nt,nt,nt,0.6,nt,nt,nt,nt,nt
O=[N+]([O-])c1ccc(CN2CCN(Cc3c[nH]c4ccccc34)CC2)cc1,-1.3,18.2,6.2*,1.7,11.5,-3.9,18.9*,9.9,5.5
Brc1ccc([C@H]2C=C[C@H]3CCCN4CC[C@H]2[C@@H]3[C@]42CO2)cc1,-2.0,nt,-0.6,1.4,nt,-1.7,nt,nt,nt
CC1CCCCC12NC(=O)N(CC(=O)N1CCN(c3ncccn3)CC1)C2=O (centres undefined),4.1,-0.6,-0.3,0.7,nt,0.6,nt,nt,nt
CCc1nnc(NS(=O)(=O)c2ccc(Nc3ccc([N+](=O)[O-])c4nonc34)cc2)s1,-9.7,0.6,7.0*,2.2,-3.3,0.8,10.6*,-3.5,-2.9
O=C(Cn1nnc2ccccc2c1=O)NCCc1ccc(Cl)cc1Cl,-2.8,1.2,6.5*,0.8,-10.7,-3.9,34.4*,4.1,9.9
Cc1ccc(C)c(NC(=O)CCC(=O)NNS(=O)(=O)c2ccc(Cl)cc2)c1,-2.2,4.3,-0.2,-0.9,nt,-1.8,nt,nt,nt
Cc1ccnc(NC(=O)CSc2nnc3c(n2)[nH]c2ccccc23)c1,nt,4.0,nt,nt,-31.8,nt,nt,nt,nt
CC(C)(Oc1ccc(Cl)cc1)C(=O)OCc1nc2ccsc2c(=O)[nH]1,2.6,4.8,20.0*,-1.1,16.1,-1.8,64.1*,3.0,37.9*
CCOC(=O)CC(=O)NC(C)(C)CCCCC(C)(C)NC(=O)CC(=O)OCC,0.7,0.3,6.9*,1.5,33.0,-0.3,2.9,-2.5,4.7
SMILES,m5-HT2A agonist,AHR act,TbMetRS inhib,MsrA inh,AI-2 QS modul,MsrA act,Tb MetRS conf,Jurkat tox,Tb MetRS inh FP
COc1ccc(-c2noc([C@@H]3O[C@H](CO)[C@H](O)[C@H](O)[C@H]3O)n2)cc1OC,-1.2,nt,7.5*,-0.5,nt,-12.8,2.9,-7.2,5.7
Cc1nonc1NC(=O)CSc1nc2ccc(Cl)cc2[nH]1,-5.8,17.6,18.8*,0.2,8.9,1.5,33.4*,-6.5,17.9*
COc1cccc(Nc2nc3ccccc3c(=O)[nH]2)c1,-3.7,9.6,8.6*,1.5,-11.8,-3.0,17.8*,0.1,5.7
COc1cc(OC)c(N(C)C(=O)c2cn(C)c(=O)c3cc(OC)c(OC)cc23)cc1Cl,-0.5,2.8,-0.5,0.2,14.8,-5.1,nt,nt,nt
Cc1cccc2sc(NC(=O)C3CC3)nc12,-1.0,nt,0.1,0.5,5.7,-2.6,nt,nt,nt
Cc1ccc2[nH]c3nc(N/N=C/c4cccc(O)c4)nnc3c2c1,11.3,26.4,0.3,0.3,16.5,-4.5,nt,nt,nt
O=C(Cc1nc2ccccc2[nH]1)c1ccc(Cl)cc1,11.6,20.0,0.6,0.1,nt,-2.4,nt,nt,nt
COc1ccc(-c2csc(/C(C#N)=C/Nc3ccc4c(c3)OCCO4)n2)cc1,-0.8,5.4,-0.1,-1.2,8.3,-4.6,nt,nt,nt
NS(=O)(=O)c1cccc(NC(=O)CSc2nc3ccc(Cl)cc3[nH]2)c1,-6.3,6.0,8.1*,-0.7,16.9,-1.6,15.8*,-3.2,15.4
COc1ccc(OCCn2c(N)nc3ccccc32)cc1,0.5,6.7,38.6*,-0.5,9.1,-4.7,62.2*,-0.1,31.9*
NCCc1nnc(SCc2ccc(F)cc2)o1,2.7,1.8,-0.9,-1.2,0.3,-4.0,nt,nt,nt
CCc1cc(C(=O)N(CC(C)C)c2c(N)n(Cc3ccccc3)c(=O)[nH]c2=O)sc1C,13.8,1.2,-0.5,0.9,-3.1,-8.4,nt,nt,nt

# From PubChem
